SENP7 inh – SENP7 protease inhibition; Q9BQF6; 330,000 compounds, 1.5% hits; AID 434973; recombinant SENP7, Z-RLRGG-aminoluciferin luminescence, 40 min; inhibition, % at 5 µM;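 active means inhibition above about 50% at the single test dose, limit read from the data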;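 further: plate controls were DMSO with enzyme for no effect and no enzyme buffer wells for full effect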
SENP8 block-1 – blocks the human protease SENP8; Q96LD8; AID 2540; purified SENP8, Z-RLRGG-aminoluciferin cleavage, luminescence; inhibition, % at 10 µM; 330,000 compounds, 1.2% hits; in the data active means inhibition above about 50%
Target sequence (Q96LD8 whole entry, looked up): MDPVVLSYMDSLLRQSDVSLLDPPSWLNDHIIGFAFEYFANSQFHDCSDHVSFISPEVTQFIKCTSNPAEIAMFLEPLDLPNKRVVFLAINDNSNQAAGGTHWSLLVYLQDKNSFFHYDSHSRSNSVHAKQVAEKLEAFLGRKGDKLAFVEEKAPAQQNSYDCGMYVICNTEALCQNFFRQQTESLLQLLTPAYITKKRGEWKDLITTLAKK
SENP1 inh – SENP1 (human) catalytic domain inhibition; Q9P0U3; recombinant SENP1 catalytic domain, CyPet-SUMO1-YPet FRET cleavage; inhibition, % at 10 µM; 360,000 compounds, 0.21% hits; AID 624204;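 active means inhibition at least 30% at 10 µM, raw YFP signal under a set limit, fluorescence ratio 0.5 to 1.5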;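 further: 0% = enzyme with DMSO and 100% = no enzyme wells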
Target sequence (Q9P0U3 419-644 limits assumed): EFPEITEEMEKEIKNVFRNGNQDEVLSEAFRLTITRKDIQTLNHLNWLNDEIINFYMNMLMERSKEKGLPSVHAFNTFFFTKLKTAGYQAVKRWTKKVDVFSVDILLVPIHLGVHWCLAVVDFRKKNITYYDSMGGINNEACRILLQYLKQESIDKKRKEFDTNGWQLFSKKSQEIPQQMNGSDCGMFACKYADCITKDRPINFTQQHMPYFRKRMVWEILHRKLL
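Controls: no-enzyme wells low, DMSO-plus-enzyme wells high control. Test system: human recombinant His6-tagged SENP1 catalytic domain enzyme. Reagent: SFCypet-SUMO1-SFYpet FRET protein substrate, 25 nM final. Doses: one dose per compound, 10 µM, 0.5% DMSO. Detection: FRET, CFP and YFP emission. Timing: 50 min reaction at room temperature.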
SENP6 inh – SENP6 protease inhibition. Q9GZR1. Recombinant SENP6 catalytic domain, aminoluciferin luminescence. inhibition, % at 10 µM. 330,000 compounds, 1.8% hits. AID 2599;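 active means inhibition above about 50% at the single tested dose, limit read from the data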;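 further: plate controls were DMSO wells with enzyme for no effect and DMSO wells lacking enzyme for full effect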
HSP90 inh – blocks HSP90-mediated luciferase refolding in reticulocyte lysate. Rabbit reticulocyte lysate, luciferase refolding luminescence, 3 h. 290,000 compounds, 0.91% hits. inhibition, % at 5.6 µM;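 active means inhibition above the screen-wide mean plus 3 SD, computed separately per campaign, cut at about 16% in these data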;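 further: 0% = DMSO wells and 100% = 60 µM geldanamycin wells; inhibitors lower the luminescence because luciferase stays unfolded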
SENP8 block-2 – blocks human SENP8 cleavage of Nedd8 substrate | recombinant SENP8, Nedd8 substrate fluorescence | inhibition, % at 20 µM | 360,000 compounds, 0.64% hits; in the data active means inhibition mostly above about 40%, no sharp cut-off; inactive means mostly below about 27%
SENP8 confirm – confirmation of human SENP8 protease inhibitors; shares compounds with SENP7 inh; 6,200 compounds, 40% hits; inhibition, % at 12.5 µM; Recombinant SENP8, Z-RLRGG-aminoluciferin luminescence, 60 min;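 active means mean inhibition across replicates above about 50%, limit read from the data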
SENP6 confirm – human SENP6 inhibition, confirmed. shares compounds with SENP7 inh. recombinant SENP6, Z-RLRGG-aminoluciferin luminescence. inhibition, % at 12.5 µM. 6,200 compounds, 58% hits. AID 488915
SENP7 conf – human SENP7 inhibition, confirmed. shares compounds with SENP7 inh. recombinant SENP7, Z-RLRGG-aminoluciferin luminescence, 40 min. inhibition, % at 12.5 µM. 6,200 compounds, 69% hits. AID 488917
Casp3 select – inhibits human caspase-3 in SENP selectivity test | 6,200 compounds, 60% hits | shares compounds with SENP7 inh | inhibition, % at 12.5 µM | purified caspase-3, Z-DEVD-aminoluciferin luminescence, 60 min;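 active means mean inhibition above about 50%, limit read from the data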;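 further: plate controls were enzyme with DMSO for no effect and wells without caspase-3 for full effect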
Target sequence (P42574 28-227 limits assumed): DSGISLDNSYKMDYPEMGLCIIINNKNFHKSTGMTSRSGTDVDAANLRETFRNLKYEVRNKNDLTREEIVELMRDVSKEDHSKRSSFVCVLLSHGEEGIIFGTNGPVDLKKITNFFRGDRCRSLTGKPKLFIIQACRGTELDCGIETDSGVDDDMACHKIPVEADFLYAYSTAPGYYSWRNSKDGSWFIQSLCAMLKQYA
SENP luc ctr – counter-screen for SENP inhibitors: luminescence interference | Pre-incubated SENP8/Z-RLRGG-aminoluciferin, luciferase luminescence interference | inhibition, % at 12.5 µM | shares compounds with SENP7 inh | AID 488919 | 6,200 compounds, 39% hits;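 active means mean inhibition above about 50% when retested at one dose, limit read from the data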;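 further: plate controls were DMSO wells with completed reaction for no effect and substrate without enzyme for full effect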
* hit, by the source's call; i = inactive; x = not tested or not shown. This is a sample that favours compounds with a hit; in the whole collection about 2.9% have one here.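 How the source made its calls, unless noted: active means mean inhibition above about 50% in the one-dose retest (limit read from the data); inactive means the rest.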

SMILES	SENP7 inh	SENP8 block-1	SENP1 inh	SENP6 inh	HSP90 inh	SENP8 block-2	SENP8 confirm	SENP6 confirm	SENP7 conf	Casp3 select	SENP luc ctr
COc1ccc2[nH]c3c(=O)n(Cc4ccc(C(=O)N5CCCCCC5)cc4)c(=S)[nH]c3c2c1	38	28	-1	25	1	-249	x	x	x	x	x
O=[N+]([O-])c1ccc(N2CCN(c3ccccn3)CC2)c(Cl)c1	1	-5	-4	-7	-3	13	x	x	x	x	x
COc1cccc(NC(=O)Nc2ccccc2Br)c1	82*	66*	2	90*	-2	4	77*	78*	94*	70*	36
O=C(Nc1ccc(S(=O)(=O)Nc2ncccn2)cc1)c1nn(Cc2ccccc2)c(=O)c2ccccc12	17	66*	-3	85*	3	2	4	17	26	36	9
COc1cc(OC)c(-c2nc3ccccc3s2)cc1OC	4	-10	-1	-8	-4	-399	x	x	x	x	x
C[C@H](CO)N1C[C@H](C)[C@@H](CN(C)S(=O)(=O)c2cccs2)Oc2c(NS(=O)(=O)c3ccccc3)cccc2C1=O	2	0	1	2	x	7	x	x	x	x	x
COc1cccc(C(O)c2nc(/C=C/c3ccc(C(F)(F)F)cc3)cs2)c1 (stereo not given)	x	x	0	x	x	-73	x	x	x	x	x
COc1cc(/C=C/c2ccc3cccc(O)c3n2)c(Br)cc1O	77*	87*	-24	84*	-2	-219	63*	86*	100*	55*	10
N#Cc1c(N2CCCC2)nsc1-c1ccccc1	20	42	-10	60*	11	-24	30	34	25	44	52*
O=C(O)Cc1ccc2ocnc2c1	5	7	3	13	0	8	x	x	x	x	x
COc1cccc(-c2ccc3c(N)c(C(=O)NC4CC4)sc3n2)c1	50	46	-32	60*	7	-460	-16	-14	19	10	24
CC(=O)Nc1ccc(-c2nc3cc(Cl)ccc3o2)cc1	59*	44	1	57*	-1	-426	25	24	53*	37	31
COc1cccc(/C=N/NC(=O)c2nnn(-c3nonc3N)c2CN(C)C2CCCCC2)c1	x	x	0	x	x	18	x	x	x	x	x
O=C(NCc1ccco1)c1cc([N+](=O)[O-])ccc1N1CCOCC1	-12	-1	2	95*	-1	18	-6	-5	-5	-5	-5
CCOc1ccc2c(c1)C(C)=CC(C)(C)N2S(=O)(=O)c1ccc(F)cc1	5	7	0	13	0	19	x	x	x	x	x
COc1ccc(-c2cc(-c3ccc(OC)cc3)[nH]n2)cc1	-1	6	0	-19	3	12	x	x	x	x	x
COc1ccc(O)c(CN2CC3CCC(CC3)C2)c1	x	x	0	x	x	21	x	x	x	x	x
COc1cccc2c1C(=O)O/C2=C/c1ccc2c(c1)OCO2	98*	88*	7	19	0	i	22	19	22	74*	-11
O=C(NNC(=S)Nc1ccc(Br)cc1)c1cccnc1	4	0	1	-10	1	12	x	x	x	x	x
Cc1ccc(N2CCN(C(=O)N3CCOCC3)CC2)c(C)c1	0	10	1	1	-2	21	x	x	x	x	x
CSc1nc2ccc(NC(=O)C3=NNC(=O)CC3)cc2s1	4	1	-1	3	0	-11	x	x	x	x	x
NC(=O)c1ccccc1N/C=C/C(=O)c1ccco1	42	48	-68	73*	-1	-398	72*	69*	87*	86*	72*
COc1ccc2cc1Oc1ccc(cc1)C[C@H]1c3cc(c(OC)cc3CCN1C)Oc1c(OC)c(OC)cc3c1[C@@H](C2)N(C)CC3	27	34	-2	58*	x	76*	10	2	0	5	0
COc1ccc(OC)c(-n2c(N)c(C(=O)NCC3CCCO3)c3nc4ccccc4nc32)c1 (stereo not given)	x	x	-32	x	-2	-478	x	x	x	x	x
CCOC(=O)c1csc(-c2sccc2Br)n1	98*	94*	1	94*	2	23	96*	98*	102*	97*	93*
SMILES	SENP7 inh	SENP8 block-1	SENP1 inh	SENP6 inh	HSP90 inh	SENP8 block-2	SENP8 confirm	SENP6 confirm	SENP7 conf	Casp3 select	SENP luc ctr
c1coc(-c2nc(-c3ccncc3)no2)c1	62*	33	0	72*	3	-1	17	53*	85*	82*	21
C(=N\Nc1ccccc1)/c1nc2ccccc2s1	75*	58*	-49	36	-1	6	-18	12	82*	28	-4
Cc1ccsc1/C=C1/NC(=O)N(Cc2ccc(F)cc2)C1=O	2	5	-14	-4	-2	-8	x	x	x	x	x
COc1ccc(CN2C(=O)c3cccnc3C2=O)cc1S(=O)(=O)N1CCOc2ccc(C)cc21	2	-4	1	7	2	17	x	x	x	x	x
COc1cccc(Nc2nc(C(N)C3CCCCC3)cs2)n1 (stereo not given)	x	x	-39	x	x	-8	x	x	x	x	x
Cc1ccc(N=Cc2sc(O)c3ccccc23)cc1	76*	86*	-24	68*	5	-60	90*	92*	100*	74*	47
CN(/C(=N/S(=O)(=O)c1cccs1)c1ccccc1)c1ccccc1	5	4	3	5	-4	5	x	x	x	x	x
CC1=NN(C(N)=S)C(=O)C1N=Nc1ccccc1 (stereo not given)	53*	59*	4	72*	-1	23	19	55*	14	35	0
Cc1ccc(N2CC(C(=O)NCc3n[nH]c(=O)c4ccccc34)CC2=O)cc1 (stereo not given)	-8	-13	1	-11	x	1	x	x	x	x	x
O=C(Nc1nccs1)C(Br)C(Br)c1ccccc1 (stereo not given)	91*	79*	4	84*	3	3	76*	73*	95*	85*	9
CN(C(=O)c1cc(-n2cnnc2)ccc1Cl)c1ccccc1	-8	-11	1	-20	-1	5	x	x	x	x	x
Cc1cccn2cc(-c3ccc(Cl)cc3)nc12	91*	89*	-1	95*	10	-290	95*	96*	101*	92*	54*
O=C(Nc1ccccc1C(=O)NCc1ccco1)Nc1cccc2ccccc12	-1	-6	-3	-22	2	-239	x	x	x	x	x
